Measurements as given in ChEMBL document CHEMBL1140049, “Bioisosteric replacement of the pyrazole 5-aryl moiety of N-(piperidin-1-yl)-5-(4-chlorophenyl)-1-(2,4-dichlorophenyl)-4-methyl-1H-pyrazole-3-carboxamide (SR141716A). A novel series of alkynylthiophenes as potent and selective cannabinoid-1 receptor antagonists” (J Med Chem, 2008).
The source made the active and inactive calls. The rule behind the calls is not given here.

Tests used:
Cannabinoid receptor 1 [1] = target: T1, Cannabinoid receptor 1 (Homo sapiens, UniProt P21554); test: Antagonist activity at human CB1 receptor expressed in HEK293 cells assessed as inhibition of Eu-GTP binding; type: cell-based
HEK293 = test: Selectivity ratio of IC50 for human CB2 receptor to human CB1 receptor expressed in HEK293 cells; type: cell-based
Cannabinoid receptor 2 = Cannabinoid receptor 2 (Homo sapiens, UniProt P34972); test: Displacement of [3H]CP-55940 from human CB2 receptor expressed in HEK293 cells; type: cell-based
Cannabinoid receptor 1 [2] = target: T1, Cannabinoid receptor 1; test: Agonist activity at human CB1 receptor expressed in HEK293 cells assessed as increase in [35S]gammaGTP binding relative to control; type: cell-based
Cannabinoid receptor 1 [3] = target: T1, Cannabinoid receptor 1; test: biochemical; type: cell-based, HEK293
Cannabinoid receptor 1 [4] = target: T1, Cannabinoid receptor 1; test: Displacement of [3H]SR141716A from human CB1 receptor expressed in HEK293 cells; type: cell-based
Cannabinoid receptor 1 [5] = target: T1, Cannabinoid receptor 1; test: Antagonist activity at human CB1 receptor expressed in HEK293 cells assessed as effect on [35S]gammaGTP binding relative to control; type: cell-based
Mus musculus [6] = test: Decrease in body weight in DIO C57BL/6 mouse model at 20 mg/kg, po qd for 21 days; type: functional, organism-based; design: dose 20 mg/kg
Rattus norvegicus = test: Suppression of appetite in orally dosed spontaneously feeding Wistar rat model; type: functional, organism-based
Method in brief: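 Male Wistar rats (210-270 g), singly housed on 12 h reversed light cycle over a week; single oral gavage of 3, 10 or 20 mg/kg or vehicle (20% DMSO/10% Tween-80/70% H2O) before lights off, chow supplied at 11 a.m.; food intake at 1, 2, 3, 6 h as cal per g body weight; n = 4-6.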

Mus musculus [7] = test: Suppression of appetite in orally dosed DIO C57BL/6 mouse model; type: functional, organism-based
Mus musculus [8] = test: Decrease in body weight in DIO C57BL/6 mouse model at 10 mg/kg, po qd for 21 days

T1 sequence (P21554 whole entry): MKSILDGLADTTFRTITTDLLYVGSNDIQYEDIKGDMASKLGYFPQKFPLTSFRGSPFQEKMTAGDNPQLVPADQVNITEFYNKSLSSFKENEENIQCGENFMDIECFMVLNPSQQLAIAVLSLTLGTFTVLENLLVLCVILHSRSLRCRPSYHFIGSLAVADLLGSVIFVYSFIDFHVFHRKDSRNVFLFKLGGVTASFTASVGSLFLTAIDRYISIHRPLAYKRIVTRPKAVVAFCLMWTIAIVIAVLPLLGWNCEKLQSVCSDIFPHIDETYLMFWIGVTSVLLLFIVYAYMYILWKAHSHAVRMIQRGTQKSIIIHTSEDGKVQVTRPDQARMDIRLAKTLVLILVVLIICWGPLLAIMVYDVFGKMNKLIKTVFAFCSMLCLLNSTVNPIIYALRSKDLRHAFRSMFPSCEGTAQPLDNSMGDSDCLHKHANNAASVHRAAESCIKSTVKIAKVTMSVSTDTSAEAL
Sequence of Cannabinoid receptor 2 (P34972 whole entry): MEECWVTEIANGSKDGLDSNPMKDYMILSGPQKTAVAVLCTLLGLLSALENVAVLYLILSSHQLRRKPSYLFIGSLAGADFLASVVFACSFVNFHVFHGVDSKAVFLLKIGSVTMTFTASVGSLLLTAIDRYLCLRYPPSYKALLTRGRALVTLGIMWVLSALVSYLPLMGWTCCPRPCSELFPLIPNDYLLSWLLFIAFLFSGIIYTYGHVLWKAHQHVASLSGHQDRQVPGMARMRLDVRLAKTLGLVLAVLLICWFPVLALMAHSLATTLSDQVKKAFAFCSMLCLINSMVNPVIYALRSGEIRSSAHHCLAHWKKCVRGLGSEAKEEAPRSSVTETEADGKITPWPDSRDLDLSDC

`Cc1c(C(=O)NN2CCCCC2)nn(-c2ccc(Cl)cc2Cl)c1-c1ccc(C#CCCc2ccccc2)s1` was tested, and the EC50 (Cannabinoid receptor 1 [1]) was 20.4 nM, the Ratio IC50 (HEK293) was 285 and the IC50 (Cannabinoid receptor 2) was 1750 nM. The Activity (Cannabinoid receptor 1 [2]) was “Active” and the IC50 (Cannabinoid receptor 1 [3]) was 6.1 nM.

In the case of `CCCCC#Cc1ccc(-c2c(C)c(C(=O)NCCCC)nn2-c2ccc(Cl)cc2Cl)s1`, the EC50 (Cannabinoid receptor 1 [1]) is reported as 29.8 nM, the Ratio IC50 (HEK293) is reported as 213 and the IC50 (Cannabinoid receptor 2) is reported as 638 nM. The Activity (Cannabinoid receptor 1 [2]) was “Active” and the IC50 (Cannabinoid receptor 1 [3]) was 3 nM.

Compound `Cc1c(C(=O)NN2CCCCC2)nn(-c2ccc(Cl)cc2Cl)c1-c1ccc(C#CCC(C)C)s1` has an EC50 (Cannabinoid receptor 1 [1]) of 12.1 nM, a Ratio IC50 (HEK293) of 168 and an IC50 (Cannabinoid receptor 1 [4]) of 1.2 nM. The IC50 (Cannabinoid receptor 2) was 386 nM, the Activity (Cannabinoid receptor 1 [2]) was “Active” and the IC50 (Cannabinoid receptor 1 [3]) was 2.3 nM.

`Cc1c(C(=O)NN2CCCCC2)nn(-c2ccc(Cl)cc2Cl)c1-c1ccc(C#CCN(C)C)s1` gave an EC50 (Cannabinoid receptor 1 [1]) of 349 nM, a Ratio IC50 (HEK293) of 10 and an IC50 (Cannabinoid receptor 2) of 1270 nM. The IC50 (Cannabinoid receptor 1 [3]) was 124 nM.

`CCCCCc1ccc(-c2c(C)c(C(=O)NN3CC4CCCC4C3)nn2-c2ccc(Cl)cc2Cl)s1` (centres undefined) was tested, and the EC50 (Cannabinoid receptor 1 [1]) was 48 nM, the Ratio IC50 (HEK293) was 178 and the IC50 (Cannabinoid receptor 2) was 3660 nM. The IC50 (Cannabinoid receptor 1 [3]) was 20.6 nM.

Work on `CCOCC#Cc1ccc(-c2c(C)c(C(=O)NN3CCCCC3)nn2-c2ccc(Cl)cc2Cl)s1` yielded an EC50 (Cannabinoid receptor 1 [1]) of 25.5 nM, a Ratio IC50 (HEK293) of 78 and an IC50 (Cannabinoid receptor 2) of 986 nM. For the same compound, the IC50 (Cannabinoid receptor 1 [3]) was 12.7 nM.

For `Cc1c(C(=O)NN2CCCCC2)nn(-c2ccc(Cl)cc2Cl)c1-c1ccc(Br)s1`, the EC50 (Cannabinoid receptor 1 [1]) was 68.2 nM, the Ratio IC50 (HEK293) was 25 and the IC50 (Cannabinoid receptor 2) was 895 nM. It also gave an IC50 (Cannabinoid receptor 1 [3]) of 35.8 nM.

`CCCC#Cc1ccc(-c2c(C)c(C(=O)NN3CCCCC3)nn2-c2ccc(Cl)cc2Cl)s1` showed an EC50 (Cannabinoid receptor 1 [1]) of 28.7 nM, a Ratio IC50 (HEK293) of 159 and an IC50 (Cannabinoid receptor 1 [4]) of 1.2 nM. The IC50 (Cannabinoid receptor 2) was 2210 nM, the Activity (Cannabinoid receptor 1 [5]) was “Active” and the IC50 (Cannabinoid receptor 1 [3]) was 13.9 nM.

`CCCCC#Cc1ccc(-c2c(C)c(C(=O)NN3CCCCC3)nn2-c2ccc(Cl)cc2Cl)s1` was tested, and the EC50 (Cannabinoid receptor 1 [1]) was 7.9 nM, the Ratio IC50 (HEK293) was 222 and the IC50 (Cannabinoid receptor 2) was 311 nM. The Activity (Cannabinoid receptor 1 [2]) was “Active” and the IC50 (Cannabinoid receptor 1 [3]) was 1.4 nM.

For `CCC#Cc1ccc(-c2c(C)c(C(=O)NN3CCCCCC3)nn2-c2ccc(Cl)cc2Cl)s1`, the EC50 (Cannabinoid receptor 1 [1]) was 36.4 nM, the Ratio IC50 (HEK293) was 44 and the IC50 (Cannabinoid receptor 2) was 1060 nM. The Activity (Cannabinoid receptor 1 [5]) was “Active” and the IC50 (Cannabinoid receptor 1 [3]) was 24.2 nM.

In the case of `Cc1c(C(=O)NN2CCCCCC2)nn(-c2ccc(Cl)cc2Cl)c1-c1ccc(Cl)s1`, the EC50 (Cannabinoid receptor 1 [1]) is reported as 134 nM, the Ratio IC50 (HEK293) is reported as 14 and the IC50 (Cannabinoid receptor 2) is reported as 2160 nM. The IC50 (Cannabinoid receptor 1 [3]) was 159 nM.

With `CCCC#Cc1ccc(-c2c(CC)c(C(=O)NN3CCCCC3)nn2-c2ccc(Cl)cc2Cl)s1` the EC50 (Cannabinoid receptor 1 [1]) was 13.8 nM, the Ratio IC50 (HEK293) was 151 and the IC50 (Cannabinoid receptor 1 [4]) was 1.2 nM. For the same compound, the Activity (Mus musculus [6]) was “Active”, the IC50 (Cannabinoid receptor 2) was 920 nM and the Activity (Rattus norvegicus) was “Dose-dependent effect”. The Activity (Mus musculus [7]) was “Dose-dependent effect” and the IC50 (Cannabinoid receptor 1 [3]) was 6.1 nM.

With `COCC#Cc1ccc(-c2c(C)c(C(=O)NN3CCCCC3)nn2-c2ccc(Cl)cc2Cl)s1` the EC50 (Cannabinoid receptor 1 [1]) was 143 nM, the Ratio IC50 (HEK293) was 42 and the IC50 (Cannabinoid receptor 2) was 2740 nM. It also gave an IC50 (Cannabinoid receptor 1 [3]) of 65.3 nM.

With `Cc1c(C(=O)NN2CCCCC2)nn(-c2ccc(Cl)cc2Cl)c1-c1ccc(Cl)cc1` the Activity (Mus musculus [8]) was “Active”.

`Cc1c(C(=O)NN2CCCCC2)nn(-c2ccc(Cl)cc2Cl)c1-c1ccc(C#CC(C)(C)C)s1` showed an EC50 (Cannabinoid receptor 1 [1]) of 28.9 nM, a Ratio IC50 (HEK293) of 59 and an IC50 (Cannabinoid receptor 2) of 1900 nM. The Activity (Cannabinoid receptor 1 [2]) was “Active” and the IC50 (Cannabinoid receptor 1 [3]) was 32.7 nM.

In the case of `Cc1c(C(=O)NN2CC3CCCC3C2)nn(-c2ccc(Cl)cc2Cl)c1-c1ccc(C#CC2CCCCC2)s1` (centres undefined), the EC50 (Cannabinoid receptor 1 [1]) is reported as 294 nM, the Ratio IC50 (HEK293) is reported as 221 and the IC50 (Cannabinoid receptor 2) is reported as 1730 nM. The Activity (Cannabinoid receptor 1 [2]) was “Active” and the IC50 (Cannabinoid receptor 1 [3]) was 7.8 nM.

For `CCCCC#Cc1ccc(-c2c(C)c(C(=O)NCCCCCC)nn2-c2ccc(Cl)cc2Cl)s1`, the EC50 (Cannabinoid receptor 1 [1]) was 74 nM, the Ratio IC50 (HEK293) was 100 and the IC50 (Cannabinoid receptor 2) was 261 nM. The Activity (Cannabinoid receptor 1 [2]) was “Active” and the IC50 (Cannabinoid receptor 1 [3]) was 2.6 nM.

For `Cc1c(C(=O)NN2CCCCC2)nn(-c2ccc(Cl)cc2Cl)c1-c1ccc(C#CCNC(C)C)s1`, the EC50 (Cannabinoid receptor 1 [1]) was 390 nM, the Ratio IC50 (HEK293) was 87 and the IC50 (Cannabinoid receptor 2) was 7180 nM. The IC50 (Cannabinoid receptor 1 [3]) was 82.4 nM.

With `Cc1c(C(=O)NN2CC3CCCC3C2)nn(-c2ccc(Cl)cc2Cl)c1-c1ccc(C#CC(C)(C)C)s1` (centres undefined) the EC50 (Cannabinoid receptor 1 [1]) was 158 nM, the Ratio IC50 (HEK293) was 53 and the IC50 (Cannabinoid receptor 2) was 1160 nM. For the same compound, the Activity (Cannabinoid receptor 1 [2]) was “Active” and the IC50 (Cannabinoid receptor 1 [3]) was 21.7 nM.

`CCCCC#Cc1ccc(-c2c(C)c(C(=O)NN3CC4CCCC4C3)nn2-c2ccc(Cl)cc2Cl)s1` (centres undefined) showed an EC50 (Cannabinoid receptor 1 [1]) of 5.7 nM, a Ratio IC50 (HEK293) of 122 and an IC50 (Cannabinoid receptor 2) of 158 nM. The Activity (Cannabinoid receptor 1 [2]) was “Active” and the IC50 (Cannabinoid receptor 1 [3]) was 1.3 nM.
